In ChEMBL document CHEMBL1142542, “Synthesis, mechanistic studies, and anti-proliferative activity of glutathione/glutathione S-transferase-activated nitric oxide prodrugs” (Bioorg Med Chem, 2008):

How the values were obtained:
[1] = molecular target: T1, Glutathione S-transferase Mu 1 (Homo sapiens) (UniProt P09488); assay: Specific activity of human recombinant Glutathione S-transferase Mu 1 at 50 uM by spectrophotometric analysis in presence of glutathione relative to O2-(2,4-dinitrophenyl) 1-[(4-ethoxycarbonyl)piperazin-1-yl]diazen-1-ium-1,2-diolate
T1 sequence (whole entry): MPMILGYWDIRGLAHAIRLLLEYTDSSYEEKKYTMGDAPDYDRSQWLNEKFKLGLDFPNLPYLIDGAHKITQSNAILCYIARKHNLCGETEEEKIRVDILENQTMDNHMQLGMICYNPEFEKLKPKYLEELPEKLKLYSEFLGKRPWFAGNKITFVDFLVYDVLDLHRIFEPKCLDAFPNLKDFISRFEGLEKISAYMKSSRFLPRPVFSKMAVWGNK
How it was run: (§1)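 Reaction of 1 mL held 0.1 M phosphate buffer pH 7.4, 1 mM GSH, 50 μM compound and a catalytic amount of GST. GSTA1-1 and GSTM1-1 were purified recombinant enzymes; GSTP1-1 was purified in-house. Enzymes were first checked for activity with CDNB. Reaction started by adding compound, and the absorbance decrease at its maximum was followed at 37 °C. Specific activity came from the change in extinction coefficient.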

[2] = molecular target: T2, Glutathione S-transferase A1 (Homo sapiens) (UniProt P08263); assay: Specific activity of human recombinant Glutathione S-transferase A1 at 50 uM by spectrophotometric analysis in presence of glutathione relative to O2-(2,4-dinitrophenyl) 1-[(4-ethoxycarbonyl)piperazin-1-yl]diazen-1-ium-1,2-diolate; how it was run: as §1
T2 sequence (whole entry): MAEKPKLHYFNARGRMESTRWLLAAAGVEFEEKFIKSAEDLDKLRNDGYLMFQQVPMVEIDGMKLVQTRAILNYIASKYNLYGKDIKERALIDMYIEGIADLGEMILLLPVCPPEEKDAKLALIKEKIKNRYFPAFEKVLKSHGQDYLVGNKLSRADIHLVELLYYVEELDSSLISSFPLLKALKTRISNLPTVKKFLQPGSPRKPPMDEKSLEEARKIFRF

[3] = molecular target: Glutathione S-transferase P (Homo sapiens) (UniProt P09211); assay: Specific activity of human Glutathione S-transferase P at 50 uM by spectrophotometric analysis in presence of glutathione; how it was run: as §1
Chain of Glutathione S-transferase P (Homo sapiens) (P09211 2-210 limits assumed): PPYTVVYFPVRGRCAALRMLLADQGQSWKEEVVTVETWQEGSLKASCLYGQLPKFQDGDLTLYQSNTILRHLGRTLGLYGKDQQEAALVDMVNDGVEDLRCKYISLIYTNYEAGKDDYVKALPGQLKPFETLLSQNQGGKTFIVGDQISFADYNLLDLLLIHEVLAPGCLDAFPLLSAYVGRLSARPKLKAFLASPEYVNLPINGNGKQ

[4] = molecular target: Glutathione S-transferase P (Homo sapiens) (UniProt P09211); assay: Specific activity of human Glutathione S-transferase P at 50 uM by spectrophotometric analysis in presence of glutathione relative to O2-(2,4-dinitrophenyl) 1-[(4-ethoxycarbonyl)piperazin-1-yl]diazen-1-ium-1,2-diolate; how it was run: as §1
[5] = molecular target: T1, Glutathione S-transferase Mu 1 (Homo sapiens); assay: Specific activity of human recombinant Glutathione S-transferase Mu 1 at 50 uM by spectrophotometric analysis in presence of glutathione; how it was run: as §1
[6] = molecular target: T2, Glutathione S-transferase A1 (Homo sapiens); assay: Specific activity of human recombinant Glutathione S-transferase A1 at 50 uM by spectrophotometric analysis in presence of glutathione; how it was run: as §1
[7] = tested on: U-937; assay: Antiproliferative activity against human U937 cells after 72 hrs by MTT assay; assay type: functional, cell-based; conditions: U-937, 72 h
How it was run: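 Cells seeded at 10⁴ per well and grown 24 h, then exposed 72 h to increasing drug concentrations diluted in PBS from 10 mM DMSO stocks. Growth read by MTT assay. Six repeats per concentration, at least two independent experiments; IC50 reported.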

[8] = Chemical stability assessed as half life in 0.1 M phosphate buffer at 33 uM at pH 7.4 in presence of glutathione; assay type: physicochemical; conditions: gsh, pH 7.4, 33 µM
[9] = tested on: HCT-15; assay: Antiproliferative activity against human HCT-15 cells after 72 hrs by MTT assay; assay type: functional, cell-based; conditions: HCT-15, 72 h
[10] = tested on: PC-3; assay: Antiproliferative activity against human PC-3 cells after 72 hrs by MTT assay; assay type: functional, cell-based; conditions: PC-3, 72 h
How it was run: (§2)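 MTT (CellTiter 96) proliferation assay. Seeded at 10⁴ per well and grown 24 h, then given rising compound concentrations in PBS (from 10 mM DMSO stocks) for 72 h. Six repeats per concentration, at least two independent experiments; IC50 reported.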

[11] = Stability assessed as nitric oxide release in 0.1 M phosphate buffer at pH 7.4 at 100 to 150 nM measured per mole in presence of glutathione by chemiluminescence analysis; assay type: physicochemical
[12] = Antiproliferative activity against human H441 cells after 72 hrs by MTT assay; assay type: functional, cell-based; conditions: NCI-H441, 72 h
[13] = tested on: A549; assay: Antiproliferative activity against human A549 cells after 72 hrs by MTT assay; assay type: functional, cell-based; conditions: A549, 72 h; how it was run: as §2
[14] = tested on: HL-60; assay: Antiproliferative activity against human HL-60 cells after 72 hrs by MTT assay; assay type: functional, cell-based; conditions: HL-60, 72 h; how it was run: as §2
[15] = Antiproliferative activity against human HCT 116 cells after 72 hrs by MTT assay; assay type: functional, cell-based; conditions: HCT-116, 72 h
[16] = tested on: TK-10; assay: Antiproliferative activity against human TK-10 cells after 72 hrs by MTT assay; assay type: functional, cell-based; conditions: TK-10, 72 h
[17] = Antiproliferative activity against human H1395 cells after 72 hrs by MTT assay; assay type: functional, cell-based; conditions: NCI-H1395, 72 h
[18] = tested on: Caco-2; assay: Antiproliferative activity against human Caco-2 cells after 72 hrs by MTT assay; assay type: functional, cell-based; conditions: Caco-2, 72 h
[19] = Antiproliferative activity against human 786O cells after 72 hrs by MTT assay; assay type: functional, cell-based; conditions: 786-0, 72 h
[20] = Antiproliferative activity against HREpC cells after 72 hrs by MTT assay; assay type: cell-based; conditions: Homo sapiens
How it was run: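 Seeded at 10⁴ per well and grown 24 h before dosing. Compounds came from 10 mM DMSO stocks and were diluted in PBS to increasing concentrations. Exposure was 72 h, with MTT growth read-out. Six repeats per concentration, at least two independent experiments; IC50.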

[21] = Antiproliferative activity against human H838 cells after 72 hrs by MTT assay; assay type: functional, cell-based; conditions: NCI-H838, 72 h
[22] = Antiproliferative activity against human BJ-5ta cells after 72 hrs by MTT assay; assay type: cell-based; conditions: hTERT-BJ
How it was run: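 10⁴ cells per well, allowed 24 h growth, then exposed 72 h to increasing concentrations added in PBS from 10 mM DMSO stocks. MTT proliferation read-out. Each concentration in six repeats, at least two independent experiments; IC50.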

[23] = Antiproliferative activity against human UO-30 cells after 72 hrs by MTT assay; assay type: functional, cell-based; conditions: UO-30, 72 h
[24] = tested on: OVCAR-5; assay: Antiproliferative activity against human OVCAR5 cells after 72 hrs by MTT assay; assay type: functional, cell-based; conditions: OVCAR-5, 72 h
[25] = tested on: HT-29; assay: Antiproliferative activity against human HT-29 cells after 72 hrs by MTT assay; assay type: functional, cell-based; conditions: HT-29, 72 h
[26] = tested on: OVCAR-3; assay: Antiproliferative activity against human OVCAR-3 cells after 72 hrs by MTT assay; assay type: functional, cell-based; conditions: OVCAR-3, 72 h

Structure (SMILES)	Activity [1]	Activity [2]	Activity [3] [µmol/min/mg]	Activity [4]	Activity [5] [µmol/min/mg]	Activity [6] [µmol/min/mg]	IC50 [7] [nM]	IC50 [9] [nM]	IC50 [10] [nM]	Activity [11] [mol/mol]	IC50 [12] [nM]	IC50 [13] [nM]	IC50 [14] [nM]	IC50 [15] [nM]	also measured
CCOC(=O)N1CC(C)N(/[N+]([O-])=N/Oc2ccc([N+](=O)[O-])cc2[N+](=O)[O-])CC1C (stereo unspecified)	0.39	0.27	0.14	0.1	49	17.6	–	–	–	–	–	–	–	–	–
CCOC(=O)N1CCN(/[N+]([O-])=N/Oc2ccc([N+](=O)[O-])cc2[N+](=O)[O-])C(C)C1 (stereo unspecified)	0.87	0.71	0.88	0.65	110	47	–	–	–	–	–	–	–	–	–
CCOC(=O)N1CCCN(/[N+]([O-])=N/Oc2ccc([N+](=O)[O-])cc2[N+](=O)[O-])CC1	0.3	0.25	0.16	0.12	38	16.8	–	–	–	–	–	–	–	–	–
CCOC(=O)N1CCN(/[N+]([O-])=N/Oc2ccc([N+](=O)[O-])cc2[N+](=O)[O-])CC1C (stereo unspecified)	0.89	0.84	1.15	0.85	112	55.5	–	–	–	–	–	–	–	–	–
COC(=O)N1CCN(/[N+]([O-])=N/Oc2ccc([N+](=O)[O-])cc2[N+](=O)[O-])CC1	0.81	0.68	0.98	0.72	102	45.1	–	–	–	–	–	–	–	–	–
CCCOC(=O)N1CCN(/[N+]([O-])=N/Oc2ccc([N+](=O)[O-])cc2[N+](=O)[O-])CC1	1	0.89	1.2	0.88	126	59	700	1300	2000	2	2400	2400	1400	1500	t1/2 [8]: 27 min
CCOC(=O)N1CCN(/[N+]([O-])=N/Oc2ccc([N+](=O)[O-])cc2[N+](=O)[O-])CC1	1	1	1.36	1	126	66.3	300	600	1100	1.7	1000	1500	200	700	IC50 [16]: 500 nM; IC50 [17]: 800 nM; IC50 [18]: 2600 nM; IC50 [19]: 800 nM; IC50 [20]: 11300 nM; IC50 [21]: 4300 nM; IC50 [22]: 10000 nM; IC50 [23]: 900 nM; IC50 [24]: 1000 nM; IC50 [25]: 800 nM; IC50 [26]: 800 nM
CCOC(=O)N1C(C)CN(/[N+]([O-])=N/Oc2ccc([N+](=O)[O-])cc2[N+](=O)[O-])CC1C (stereo unspecified)	1.36	1.06	1.17	0.86	172	70.3	4900	8200	> 10000	1.75	8100	> 10000	4700	9500	t1/2 [8]: 26 min; IC50 [26]: 4900 nM
